miR122 inh: miR-122 Renilla sensor signal increase in Huh7, primary screen, miR-122 inhibitor project, cell-based, single point, plate reader; Huh7 miR-122 Renilla luciferase sensor, 48 h; neutral wells = 0, positive control = 100; activation (reporter increase), % at 12.5 µM; hit rate 0.3% among 340,000; AID 602342, 2012;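 active = mean replicate activation score at least 90 and every replicate individually at or above 90; inconclusive = only one of the two criteria met; inactive = neither criterion met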;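 also: higher luciferase means less miR-122 activity so hits act as miR-122 inhibitors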
Cneo AK release: Cryptococcus neoformans cell lysis inducers, primary screen, AK release luminescence, single concentration | C. neoformans lysis, adenylate kinase release luminescence, 4 h; normalised: neutral wells 0, clomiphene wells 100 | lysis activity, % at 15 µM | hit rate 0.2% among 360,000 | AID 651654, 2012;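 active = mean lysis activity across replicates of at least 80%, whatever share of replicates individually reach that level; inactive = mean lysis activity below 80%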
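Material: C. neoformans cells | Amount: Yeast cell density of 5 × 10^6 cells/mL | Medium: Fresh YPD growth medium | Dosing: Single dose | Times: Static 4 h at 37 °C with compound, 1 h detection | Detection: AK luminescence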
DENV2 CPE rescue: inhibitors of DENV2 cytopathic effect, primary screen, cell-based, plate reader, single concentration; DENV2-infected cells, cytopathic effect rescue; CPE inhibition, % at 9.99 µM; hit rate 1.7% among 350,000; in the data active = CPE inhibition above about 20%, passing the limit was not always enough; inconclusive = no clear call, values can overlap the other calls; tested in BHK-21 cells;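 also: 0% = median of neutral control wells and 100% = median of positive control wells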
E-selectin induc: E-selectin induction in HUVECs, primary screen, imaging, HUVEC, immunofluorescence imaging, single point | P16581 | normalized: neutral wells 0, TNF-alpha wells 100 | activation, % at 7.58 µM | hit rate 0.37% among 260,000 | AID 686992, 2013;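 active = mean E-selectin-positive cell signal at least 10% of the positive control, reached in at least 60% of replicates, without over 20% cell loss; inconclusive = no rule given, readout overlaps actives, possibly toxicity-flagged; inactive = the rest, including those meeting only one limit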
Target sequence (P16581 whole entry, looked up): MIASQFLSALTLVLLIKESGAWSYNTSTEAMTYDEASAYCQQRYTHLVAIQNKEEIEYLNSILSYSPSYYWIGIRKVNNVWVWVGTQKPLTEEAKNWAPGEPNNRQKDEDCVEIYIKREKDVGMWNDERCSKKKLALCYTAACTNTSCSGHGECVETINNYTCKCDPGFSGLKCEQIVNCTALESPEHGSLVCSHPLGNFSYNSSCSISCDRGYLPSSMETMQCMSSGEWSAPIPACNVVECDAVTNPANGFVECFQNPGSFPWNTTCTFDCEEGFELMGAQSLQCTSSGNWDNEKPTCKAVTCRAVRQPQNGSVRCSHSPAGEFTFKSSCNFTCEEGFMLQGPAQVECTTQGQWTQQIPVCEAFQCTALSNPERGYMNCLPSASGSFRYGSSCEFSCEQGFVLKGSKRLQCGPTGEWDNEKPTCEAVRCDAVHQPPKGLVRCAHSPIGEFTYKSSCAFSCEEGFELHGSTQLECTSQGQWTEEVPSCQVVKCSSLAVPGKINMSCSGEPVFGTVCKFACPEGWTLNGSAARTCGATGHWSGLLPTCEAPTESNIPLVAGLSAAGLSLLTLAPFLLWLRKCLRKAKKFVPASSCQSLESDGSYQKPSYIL
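Assay system: HUVEC primary endothelial cells. Input: 3,000 HUVEC seeded per well. Doses: one compound dose added by pin transfer. Read-out basis: % PE-positive cells. Benchmarks: TNF-alpha high, DMSO low. Detection: immunofluorescence imaging. Buffer or medium: EGM-2, gelatin.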
rRNA inh HTS: reduced GFP signal of wild-type E. coli, primary screen, bacterial rRNA inhibitor project, GFP/RFP fluorescence, OD600, single point. E. coli WT GFP vs humanized-ribosome RFP mutants, 24 h; stronger effect = lower value; DMSO median 0, no signal -100. hit rate 1.6% among 350,000. AID 720706, 2013. GFP signal change (wild-type ribosome), % (test concentration not listed);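 active = significant combined selectivity score with lowered wild-type GFP, culture density cut under 30%, mutant RFP and density less affected; inactive = any of these conditions unmet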
* marks the source's active call; other numbers are inactive results; ? = inconclusive; / = no result shown; [ ] = remark or other dose. In the library only some 3.1% were active in any assay of this set; here they are far more common.

SMILES	miR122 inh	Cneo AK release	DENV2 CPE rescue	E-selectin induc	rRNA inh HTS
COc1ccc(CN(C)C[C@H]2Oc3ccc(NC(=O)C4CCCCC4)cc3CC(=O)N([C@H](C)CO)C[C@@H]2C)cc1	-5[16.7 µM]	-4	10	/	/
COc1cc2c(cc1NC(=O)C(C)OC(=O)C1CC(=O)N(Cc3ccco3)C1)oc1ccccc12 (stereo not drawn)	10	3	/	/	/
COc1cc(CN2CC3(CCN(C)CC3)c3c([nH]c4cc(OC)ccc34)[C@@H]2CO)cc(OC)c1	/	/	/	/	-1
C[C@H]1CN([C@@H](C)CO)C(=O)c2cc(NC(=O)Cn3cnnn3)ccc2O[C@H]1CN(C)Cc1ccc(Oc2ccccc2)cc1	11[16.7 µM]	-4	5	139*	1
COc1ccc(S(=O)(=O)Nc2ccc(S(=O)(=O)N3CCOCC3)cc2)cc1	160*	-9	/	/	/
CC(C)NC(=O)NCC[C@@H]1CC[C@@H](NS(=O)(=O)c2ccccc2)[C@@H](CO)O1	/	/	7	0	0
COc1ccc(C(=O)Oc2ccc(/C=N/O)cc2)cc1	-7	/	/	/	-26*
Cc1nc2ccccc2c2oc(C(=O)NCCN3CCN(C)CC3)cc12	5	-1	22*	/	4
O=C(C[C@@H]1CC[C@@H](NC(=O)c2ccccc2)[C@H](CO)O1)Nc1ccc(-c2ccccc2)cc1	1[16.7 µM]	2	7	1	-1
C[C@H](CO)N1C[C@H](C)[C@H](CN(C)C(=O)Nc2ccc3c(c2)OCO3)Oc2c(NS(=O)(=O)c3cccs3)cccc2C1=O	5[16.7 µM]	5	3	-5	-3
C=CCC1[C@H](C)[C@H]2[C@@H]3CC[C@@H](C3)[C@H]2CN1S(=O)(=O)c1ccc(C)cc1 (stereo partly drawn)	/	0	-6	0	18
COc1cc(CN2CC3(CCN(C(=O)CN4CCOCC4)CC3)c3c(n(C)c4cc(OC)ccc34)[C@@H]2CO)cc(OC)c1	/	/	-9	0	3
CCC(=O)N1C[C@H](O)COC[C@@H]2O[C@@H](CC(=O)NCc3ccccc3Cl)CC[C@H]21	2[16.7 µM]	117*	5	/	2
CCCC(=O)Nc1ccc2c(c1)OC[C@H](C)N(C(=O)CC1CC1)C[C@@H](C)[C@@H](OC)CN(C)C2=O	-3[16.7 µM]	1	5	0	0
CC(C(=O)NC1CCCCCC1)n1cc([N+](=O)[O-])cn1 (stereo not drawn)	-2	2	-2	0	5
COc1ccc(N=Nc2cc(C)c(O)c(CN3CCCCC3)c2)cc1	-4	-9	11	1	-27*
CC(C)(C)c1ccc(-c2cn(-c3ccc(Br)cc3)c3[n+]2CCCS3)cc1	/	/	-1	-9	-50*
C[C@@H]1CN([C@@H](C)CO)S(=O)(=O)c2ccc(C3=CCCC3)cc2O[C@H]1CN(C)C(=O)C1CCCCC1	16[16.7 µM]	-3	-2	-1	-8
CCCN1[C@@H]2c3ccc(-c4cccc(C(=O)N(C)C)c4)c(=O)n3C[C@@H]2[C@@H](CO)[C@@H]1C(=O)NCCOC	-4[16.7 µM]	0	10	0	0
O=C(/C=C/c1ccccc1)N(Cc1cccc(Cl)c1)C1CCS(=O)(=O)C1 (stereo not drawn)	/	/	0	3	-35*
Cn1cc(/C=C/C(=O)N2CCCC(C(=O)c3cccc4ccccc34)C2)cn1 (stereo not drawn)	-2	-3	-1	1	0
CC1c2ccsc2CCN1S(=O)(=O)c1cccs1 (stereo not drawn)	/	/	-6	0	-29*
COc1ccc(NC(=O)N[C@@H]2CC[C@H](CCn3cc(-c4ccccn4)nn3)O[C@H]2CO)cc1	-7[16.7 µM]	8	-5	0	-2
N#CC(=C(O)COC(=O)c1ccc2c(c1)OCCO2)c1nc2ccccc2[nH]1	4	/	-3	0	-2
CNC[C@H]1OCCCC[C@@H](C)Oc2ccc(NS(=O)(=O)c3ccc(C)cc3)cc2C(=O)N([C@H](C)CO)C[C@@H]1C	-3[16.7 µM]	-4	30*	0	6
SMILES	miR122 inh	Cneo AK release	DENV2 CPE rescue	E-selectin induc	rRNA inh HTS
COc1cccc(-c2cnc3c(c2)C(=O)N([C@@H](C)CO)C[C@@H](C)[C@@H](CN(C)C(=O)Nc2ccccc2F)O3)c1	-4[16.7 µM]	-5	11	0	-1
Cc1sc2nc(CN3CCOCC3)nc(N3CCN(S(=O)(=O)c4ccccc4)CC3)c2c1C	1	-2	19	/	-24*
Cc1ccccc1S(=O)(=O)N1CC(=O)N2[C@H](CO)[C@@H](c3ccc(C#Cc4ccccc4)cc3)[C@@H]2C1	/	/	29*	0	7
Cc1ccc(-n2nnnc2-c2ccccc2Br)cc1	4	0	0	/	-28*
CC(C)NC(=O)Nc1ccc2c(c1)C(=O)N([C@@H](C)CO)C[C@H](C)[C@H](CN(C)Cc1ccc(C(F)(F)F)cc1)O2	-7[16.7 µM]	-4	6	51*	1
O=C(CN1C(=O)NC2(CCCCCC2)C1=O)Nc1ccc(S(=O)(=O)N2CCOCC2)cc1	/	0	/	/	7
CC(C)NC(=O)Nc1ccc2c(c1)C(=O)N([C@@H](C)CO)C[C@H](C)[C@H](CN(C)S(C)(=O)=O)O2	2[16.7 µM]	40	4	/	-4
C/C=C/c1cnc2c(c1)C(=O)N([C@H](C)CO)C[C@H](C)[C@H](CN(C)S(=O)(=O)c1ccccc1)O2	8[16.7 µM]	-4	79*	0	-1
COc1ccc(NC(=O)N(C)C[C@@H]2OCCCC[C@H](C)Oc3ccc(NC(=O)Nc4ccc5c(c4)OCO5)cc3C(=O)N([C@H](C)CO)C[C@@H]2C)cc1	-10[16.7 µM]	92*	12	0	-1
Cc1noc(C)c1NC(=O)N(C)C[C@H]1OCCCC[C@H](C)Oc2ccc(NC(=O)CCC(F)(F)F)cc2C(=O)N([C@@H](C)CO)C[C@@H]1C	4[16.7 µM]	4	-4	0	3
Cc1noc(C)c1S(=O)(=O)Nc1ccc2c(c1)C(=O)N([C@H](C)CO)C[C@H](C)[C@H](CN(C)Cc1ccc3c(c1)OCO3)OCCCC[C@@H](C)O2	13[16.7 µM]	4	0	0	1
Fc1ccc(NC(=S)Nc2cc(-c3ccccc3)[nH]n2)cc1Cl	8	1	-4	30*	-54*
C[C@H](CO)N1C[C@H](C)[C@H](CN(C)Cc2ccc(Cl)c(Cl)c2)Oc2c(NC(=O)Nc3ccccc3)cccc2C1=O	84[16.7 µM]	90*	2	/	-2
C[C@H]1CN([C@@H](C)CO)C(=O)c2cc(C#CC3(O)CCCC3)cnc2O[C@@H]1CN(C)Cc1cccnc1	-1[16.7 µM]	101*	-3	1	3
COc1ccc(C(=O)OCC(=O)c2ccc(F)cc2)cc1OC	-5	-3	4	0	-22*
CN(C(=O)c1ccc(Br)o1)C1CCCCC1	-4	0	61*	0	0
CCN1C(=O)N[C@H]2C[C@@H](c3ccccc3)[C@@H](C)[C@@H](C(=O)N3CCCC3)C[C@H]21	/	/	-6	1	6
CC1=C(C(=O)OCc2ccccc2)C(c2ccc3ccccc3c2)NC(=O)N1CCCCCC(=O)O (stereo not drawn)	/	/	16	1	/
C#CCN1C=C(C(=O)OCC)C(C)N(Cc2ccccc2I)S1(=O)=O (stereo not drawn)	12	0	74*	3	-17
CCC(=O)Nc1cccc(-c2cc3ccccc3oc2=O)c1	/	/	30*	0	/
CCOc1cc(N2CCOCC2)c(OCC)cc1NC(=O)c1cc(S(=O)(=O)N2CCOCC2)ccc1Cl	-8	-1	1	/	9
COc1cccc(-c2nc(N3CCN(C)CC3)c3ccccc3n2)c1O	6	/	4	/	-23*
CCCCCNC(=O)c1ccc(NS(=O)(=O)c2ccc3[nH]c(=O)[nH]c3c2)cc1	-2	1	0	0	6
C[C@@H]1CN([C@@H](C)CO)C(=O)Cc2cc(NS(=O)(=O)c3cccs3)ccc2O[C@H]1CN(C)S(=O)(=O)c1ccccc1	6[16.7 µM]	58	78*	1	-5
